Screening results: PubChem BioAssay, Broad Institute
CDK5 inh: CDK5/p35 (human) kinase inhibition | Recombinant CDK5/p35, ADP-Glo luminescence, 60 min | AID 488839 | 330,000 compounds, 0.01% hits | Q00535+Q15078 | inhibition, % at 10 µM;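 active = highest replicate inhibition of at least 50% and at least 75% of replicates reaching 50%; inconclusive = only one of the two criteria met; inactive = both criteria failed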
Target sequence (Q00535 whole entry, looked up): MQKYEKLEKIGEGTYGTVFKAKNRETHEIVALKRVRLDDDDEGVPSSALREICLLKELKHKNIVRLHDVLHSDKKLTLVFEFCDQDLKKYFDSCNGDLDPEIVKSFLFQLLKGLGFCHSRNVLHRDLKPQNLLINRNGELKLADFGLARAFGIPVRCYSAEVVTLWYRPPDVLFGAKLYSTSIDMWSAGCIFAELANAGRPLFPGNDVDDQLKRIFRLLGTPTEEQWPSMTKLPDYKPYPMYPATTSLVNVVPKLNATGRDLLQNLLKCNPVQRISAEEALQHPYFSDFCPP
Target sequence (Q15078 whole entry, looked up): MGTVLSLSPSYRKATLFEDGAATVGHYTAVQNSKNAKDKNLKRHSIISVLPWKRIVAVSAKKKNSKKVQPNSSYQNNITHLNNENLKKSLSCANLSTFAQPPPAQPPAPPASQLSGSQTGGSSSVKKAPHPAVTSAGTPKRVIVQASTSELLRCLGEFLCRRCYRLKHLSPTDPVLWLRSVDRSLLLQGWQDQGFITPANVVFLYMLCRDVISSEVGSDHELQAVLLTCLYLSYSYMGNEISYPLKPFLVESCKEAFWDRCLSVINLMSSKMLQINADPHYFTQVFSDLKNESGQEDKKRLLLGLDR
HIV Env fusion: blocks HIV Env-driven cell-cell fusion; HeLa-JRFL Env/CEM21 cell fusion, luciferase; inhibition, % at 12.3 µM; 360,000 compounds, 1.1% hits;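 active = mean replicate inhibition score of at least 50 and every replicate individually at or above 50; inconclusive = only one of the two criteria met; inactive = mean below 50 and not all replicates reaching 50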
Cneo AK release: Cryptococcus neoformans lysis via adenylate kinase release. C. neoformans lysis, adenylate kinase release luminescence, 4 h; normalised: neutral wells 0, clomiphene wells 100. lysis activity, % at 15 µM. 360,000 compounds, 0.2% hits. AID 651654;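 active = mean lysis activity across replicates of at least 80%, whatever share of replicates individually reach that level; inactive = mean lysis activity below 80%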
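Material: C. neoformans cells | Amount: Yeast cell density of 5 × 10^6 cells/mL | Medium: Fresh YPD growth medium | Dosing: Single dose | Times: Static 4 h at 37 °C with compound, 1 h detection | Detection: AK luminescence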
INS-1E GSIS act: primary screen for activators of insulin secretion dependent on glucose, INS-1E cells, GLuc reporter luminescence; INS-1E GLuc reporter insulin secretion, 2-3 h; activation, % at 16.6 µM; 370,000 compounds, 0.61% hits; AID 743287;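 active = lowest replicate activation of at least 40%, so every replicate reaches that level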
PAX8 reporter: PAX8 transcriptional activity inhibition | AID 652154 | RMG-I TPO-luciferase reporter, SteadyGlo, 24 h | inhibition, % at 12.6 µM | 360,000 compounds, 1.2% hits;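 active = mean replicate inhibition at least 60% with every replicate also reaching 60%; inconclusive = only one of the two criteria is met; inactive = mean below 60% and not all replicates reaching 60%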;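 note: luciferase light reporting Pax8 driven TPO promoter activity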
dFosB activator: activators of mouse delta FosB homodimer | purified delta FosB, TAMRA-CDK5 oligo fluorescence polarization; percent of positive-control signal above neutral wells | 340,000 compounds, 0.99% hits | P13346 | AID 493131 | activation, % at 25 µM;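 active = mean activation above about 17%, with every replicate also reaching it, limit read from the data, passing the limit was not always enough; inconclusive = only one of the two conditions met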
Large screens that a line does not name were inactive; ! = a repeat was not active; [ ] = dose if it differs, or a comment. Most compounds without a hit are left out; they make up all but 2.9% or so of the library.

C[C@@H]1CN([C@@H](C)CO)C(=O)c2cc(/C=C/c3ccccc3)cnc2O[C@H]1CN(C)C(=O)NC1CCCCC1	none (no result: CDK5 inh, dFosB activator)
C[C@@H]1CCCCO[C@H](CN(C)C(=O)Nc2ccc(C(F)(F)F)cc2)[C@@H](C)CN([C@@H](C)CO)C(=O)c2cc(NC(=O)Nc3ccc(C(F)(F)F)cc3)ccc2O1	HIV Env fusion inconclusive, PAX8 reporter 89.3 (no result: CDK5 inh, dFosB activator)
C[C@@H]1CN([C@H](C)CO)C(=O)Cc2cc(NC(=O)CCCCCC(=O)Nc3ccccc3N)ccc2O[C@@H]1CN(C)S(=O)(=O)c1ccc(Cl)cc1	none (no result: CDK5 inh, Cneo AK release, dFosB activator)
Cc1cccn2c(=O)c3cc(C(=O)NC4CCCCC4)c(=N)n(Cc4ccccc4)c3nc12	dFosB activator 43
CN(C[C@H](Cc1ccccc1)N(CCN(CCc1ccccc1)N=O)N=O)N=O	none
CN1CCN(C(=O)C[C@@H]2C[C@H]3c4cc(NS(C)(=O)=O)ccc4O[C@H]3[C@@H](CO)O2)CC1	none (no result: CDK5 inh, dFosB activator)
CCCCNC(=O)/C(=C/c1ccccc1)NC(C)=O	PAX8 reporter 138.8 (no result: Cneo AK release, INS-1E GSIS act)
N/C(=N\N=C/c1ccc(Br)cc1)N/N=C\c1ccc(Br)cc1	none
COc1ccc(S(=O)(=O)n2ccc(-c3ccc(OCCN(C)c4ccccn4)cc3)n2)cc1	HIV Env fusion 75 (no result: INS-1E GSIS act)
CC(=O)ON=C1C=CC(=C(C#N)c2ccccc2)C=C1	PAX8 reporter 71 (no result: CDK5 inh, INS-1E GSIS act, dFosB activator)
O=C(NCCc1c[nH]c2ccccc12)c1cccnc1	PAX8 reporter 70.8 (no result: INS-1E GSIS act)
Cc1noc(C)c1S(=O)(=O)Nc1ccc2c(c1)CC(=O)N([C@@H](C)CO)C[C@H](C)[C@@H](CN(C)S(=O)(=O)c1c(C)noc1C)O2	none (no result: CDK5 inh, dFosB activator)
O=C(CCC(=O)c1ccccc1)NCCc1c[nH]c2ccccc12	PAX8 reporter 121.9 (no result: HIV Env fusion)
CC(=O)Nc1nc2nc(-c3ccccc3)cc(-c3ccccc3)n2n1	none (no result: INS-1E GSIS act)
COc1cccc(CNc2nc3cc(-c4ccc(OC)c(OC)c4)sc3c(=O)n2C)c1	HIV Env fusion 59.6 (no result: CDK5 inh, dFosB activator)
CN1CC(c2ccccc2Cl)C2(COc3ccccc3C2=O)C12C(=O)Nc1ccccc12 (stereo not given)	HIV Env fusion 78 (no result: INS-1E GSIS act)
C[C@@H]1CCCCO[C@H](CN(C)Cc2ccccc2)[C@H](C)CN([C@H](C)CO)C(=O)c2cc(NC(=O)Nc3ccc(C(F)(F)F)cc3)ccc2O1	HIV Env fusion inconclusive, PAX8 reporter 107 (no result: CDK5 inh, dFosB activator)
CCCCN1CC(COCc2ccccc2)Oc2cccc(Oc3ccc(OC)cc3)c2S1(=O)=O (stereo not given)	none
COc1ccnc(N2CCN(c3ccc(Cl)cc3)CC2)c1C#N	none (no result: HIV Env fusion, PAX8 reporter)
COc1ccc(CN(C)C[C@H]2Oc3ccc(NC(=O)Nc4ccc5c(c4)OCO5)cc3CC(=O)N([C@H](C)CO)C[C@H]2C)cc1	PAX8 reporter 103.5 (no result: CDK5 inh, dFosB activator)
O=C(C[C@@H]1CC[C@H]2[C@@H](COC[C@H](O)CN2S(=O)(=O)c2ccccc2)O1)Nc1ccc(-c2ccccc2)cc1	none (no result: CDK5 inh, HIV Env fusion, dFosB activator)
COc1ccc2c3c([nH]c2c1)[C@H](CO)N(C(=O)NC(C)C)CC31CCN(Cc2ccc(F)cc2)CC1	none (no result: CDK5 inh, HIV Env fusion, Cneo AK release, dFosB activator)
CC1(Cc2cc(Cl)ccc2C(F)(F)F)C(=O)Nc2cc(C(F)(F)F)ccc21 (stereo not given)	INS-1E GSIS act 298 (no result: CDK5 inh, dFosB activator)
CC(C)NC(=O)N(C)C[C@H]1Oc2ccc(NC(=O)Nc3ccccc3)cc2CC(=O)N([C@@H](C)CO)C[C@@H]1C	none (no result: CDK5 inh, HIV Env fusion, dFosB activator)
CCCCCCNC(=O)CNC(=S)N(Cc1cccs1)C1CCCCC1	HIV Env fusion 59
COc1ccc(S(=O)(=O)Nc2ccc3c(c2)CC(=O)N([C@H](C)CO)C[C@H](C)[C@@H](CN(C)Cc2ccccc2)O3)cc1	none (no result: CDK5 inh, dFosB activator)
NC(CCc1ccccc1)c1csc(Nc2ccccn2)n1 (stereo not given)	HIV Env fusion 84.8 (no result: CDK5 inh, dFosB activator)
C[C@@H]1CN([C@H](C)CO)C(=O)c2cc(NS(=O)(=O)c3ccccc3)ccc2O[C@@H](C)CCCCO[C@H]1CN(C)C(=O)NC1CCCCC1	none (no result: CDK5 inh, dFosB activator)
C[C@@H]1CN([C@@H](C)CO)C(=O)c2cc(NC(=O)Nc3ccc(F)cc3)ccc2O[C@@H](C)CCCCO[C@H]1CN(C)S(=O)(=O)c1ccccc1	HIV Env fusion inconclusive, Cneo AK release 101 (no result: CDK5 inh, dFosB activator)
Cc1cc(Cl)c(S(=O)(=O)N2CCCC2)cc1OCC(=O)NC1CCCCC1	HIV Env fusion 78 (no result: INS-1E GSIS act)
O=C(CC(F)(F)F)N1C[C@H]2[C@@H](c3ccccc31)[C@H](CO)N2C(=O)c1ccncc1	none (no result: CDK5 inh, HIV Env fusion, dFosB activator)
C=CCN1C(=O)c2n[nH]c(COC)c2C1c1ccc2c(c1)OCO2 (stereo not given)	none (no result: CDK5 inh, Cneo AK release, dFosB activator)
C[C@H](CO)N1C[C@H](C)[C@@H](CN(C)S(=O)(=O)c2ccc(F)cc2)Oc2ccc(NS(=O)(=O)c3cn(C)cn3)cc2CC1=O	HIV Env fusion 64[16.7 µM] (no result: CDK5 inh, Cneo AK release, PAX8 reporter, dFosB activator)
O=c1[nH]c(CN2CCN(c3ccc(O)cc3)CC2)nc2scc(-c3ccc(Cl)cc3)c12	INS-1E GSIS act 52.8, PAX8 reporter inconclusive (no result: Cneo AK release)
CN(C)CCNC(=O)/C(=C/c1ccc(-c2ccc(Cl)cc2Cl)o1)NC(=O)c1ccccc1	dFosB activator 35 (no result: Cneo AK release)
CCC(=O)N1[C@H](C(=O)NCc2ccc(F)cc2)[C@@H](CO)[C@@H]2Cn3c(ccc(C4=CCCC4)c3=O)[C@@H]21	none (no result: CDK5 inh, HIV Env fusion, PAX8 reporter, dFosB activator)
COc1ccc(NC(=O)c2ccc(-c3ccc(-c4noc(C)n4)cc3C)cc2)cc1N1CCN(C)CC1	dFosB activator 21 (no result: INS-1E GSIS act)
Cc1ccc(C(=O)NC2CCCCCCC2)cc1S(=O)(=O)N1CCOCC1	none
O=C(N[C@H]1CC[C@@H](CC(=O)N2CCc3ccccc3C2)O[C@@H]1CO)C1CC1	none (no result: CDK5 inh, dFosB activator)
C[C@H]1CCCCO[C@@H](CN(C)S(=O)(=O)c2cccs2)[C@@H](C)CN([C@@H](C)CO)C(=O)c2cc(NC(=O)NC3CCCCC3)ccc2O1	PAX8 reporter 96.8 (no result: CDK5 inh, dFosB activator)
Cc1cccc([C@@H]2[C@@H]3C(=O)N(Cc4ccccc4)C(=O)[C@@H]3[C@]3(C)C(=O)N(c4cccc(F)c4)C(=O)N23)c1	none
CC(C)[C@H](CN(N=O)[C@@H](Cc1ccccc1)CN(C)N=O)N(CCc1ccccc1)N=O	HIV Env fusion 68
C(CNC1C2CC3CC(C2)CC1C3)CN1CCOCC1 (stereo not given)	none
CC(=O)CSc1nc2c(c(=O)[nH]c(=O)n2C)n1Cc1ccccc1Cl	INS-1E GSIS act 59
Cc1cc(C)c2sc(N(CCCN(C)C)C(=O)c3ccc(S(=O)(=O)N4CCc5ccccc5C4)cc3)nc2c1	dFosB activator 100.4 (no result: HIV Env fusion, INS-1E GSIS act, PAX8 reporter)
CCN(C[C@H]1N[C@@](C)(C(=O)OC)[C@H]2C(=O)N(Cc3ccccc3)C(=O)[C@@H]12)C(=O)Nc1ccc(F)cc1	HIV Env fusion 57
COc1ccc(-c2nsc3c(N4CCCCC4)ncnc23)cc1	PAX8 reporter 75.5 (no result: Cneo AK release, INS-1E GSIS act)
COc1cc(OC)cc(C(=O)NNC(=O)c2ccc3c(c2)OCCO3)c1	none (no result: INS-1E GSIS act, PAX8 reporter)
